Sampled rows, rich in hits. Any-hit rate of the full collection: about 1.9%.
LEDGF integ inh: blockers of LEDGF/p75-dependent integrase strand transfer – biochemical, TR-FRET, high throughput, primary screen | HIV-1 integrase (with human LEDGF/p75) | hit rate 0.64% among 370,000 | AID 743269, 2014 | TR-FRET IN-LEDGF/p75 DNA integration, Eu/Cy5 | inhibition, % at 3.7 µM;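 active = inhibition above the screen-wide mean plus 3 SD, cut at about 13% in these data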;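 also: signal is the Cy5 over europium emission ratio at 671 and 618 nm; 0% = plate median of compound wells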
NSD2 HMT inh: NSD2 histone methyltransferase inhibitors, primary screen, biochemical, AlphaScreen, single concentration, set 2 | NSD2 peptide methylation, 120 min | AID 743445, 2014 | hit rate 0.54% among 310,000 | inhibition, % at 12.5 µM | Histone-lysine N-methyltransferase NSD2 (Homo sapiens), O96028; in the data active = inhibition above about 50%
UHRF1 MBD2 ctr: UHRF1 methylated DNA binding inhibitors, primary screen, counter-screen for MBD2 inhibitor project, biochemical, TR-FRET, human UHRF1, single concentration; UHRF1 binding to methylated oligo; inhibition, % at 4.4 µM; hit rate 0.75% among 370,000; E3 ubiquitin-protein ligase UHRF1 (Homo sapiens), Q96T88; in the data active = inhibition above about 21%;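 also: UHRF1 SRA domain binding a hemimethylated CpG hairpin DNA probe; 0% = median of test compound wells and 100% = reference inhibitor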
TDP2 absorb: human TDP2 enzyme inhibitors, primary screen, biochemical, epi absorbance, recombinant enzyme | T5PNP hydrolysis, p-nitrophenol absorbance 415 nm | hit rate 0.34% among 370,000 | inhibition, % at 12.8 µM | Tyrosyl-DNA phosphodiesterase 2 (Homo sapiens), O95551;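 active = inhibition above the mean of all tested compounds plus 3 SD, set per campaign, cut at about 25% in these data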;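 also: 0% = DMSO with enzyme and 100% = buffer with substrate but no TDP2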
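System – recombinant human TDP2 · Amount – 120 nM TDP2 per well · Buffer or medium – Mg2+-containing Tris-HCl buffer, pH 7.5 · Reagent – T5PNP substrate, 5 mM · Dosing – 12.8 µM single point, 1% DMSO · Incubation – 2 h at 37 °C · Measured by – epi absorbance · Read-out basis – percent inhibition · Benchmarks – high control without enzyme, low control DMSO plus TDP2 · Repeats – singlicate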
CASP6 VEID inh: human caspase-6 inhibitors, primary screen, biochemical, VEID-R110 fluorescence, single point, set 2 | AID 686996, 2013 | purified caspase-6, Z-VEID-R110 cleavage fluorescence | inhibition, % at 12.5 µM | P55212 | hit rate 0.53% among 350,000;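 active = mean inhibition across replicates at least about 35%, with every replicate also reaching that limit, limit read from the data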;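 also: 0% = median of neutral control wells and 100% = no fluorescence left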
MBD2 inh: inhibitors of MBD2 binding to methylated DNA, primary screen, biochemical, TR-FRET, DNA-binding domain, human | Methyl-CpG-binding domain protein 2 (Homo sapiens), Q9UBB5 | MBD2 binding to methylated oligonucleotide | inhibition, % at 4.4 µM | hit rate 0.31% among 370,000; in the data active = inhibition above about 13%
Target sequence (Q9UBB5 whole entry, looked up, the tested form may be a part): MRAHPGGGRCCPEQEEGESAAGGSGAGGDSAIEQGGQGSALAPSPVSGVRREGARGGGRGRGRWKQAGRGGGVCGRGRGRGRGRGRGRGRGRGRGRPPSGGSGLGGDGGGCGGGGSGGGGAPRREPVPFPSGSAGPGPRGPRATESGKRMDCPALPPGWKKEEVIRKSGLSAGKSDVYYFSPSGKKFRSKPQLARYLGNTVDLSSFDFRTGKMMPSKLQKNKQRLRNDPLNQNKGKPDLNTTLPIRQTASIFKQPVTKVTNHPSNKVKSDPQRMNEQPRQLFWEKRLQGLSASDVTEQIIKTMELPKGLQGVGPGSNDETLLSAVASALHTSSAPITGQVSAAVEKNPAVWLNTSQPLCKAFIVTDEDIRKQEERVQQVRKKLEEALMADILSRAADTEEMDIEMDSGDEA
* hit, by the source's call; . = not tested or not shown.

SMILES	LEDGF integ inh	NSD2 HMT inh	UHRF1 MBD2 ctr	TDP2 absorb	CASP6 VEID inh	MBD2 inh
COc1ccccc1CCNC(=O)CSc1nc2c([nH]1)c(=O)n(C)c(=O)n2C	-4	-2	-1	10	.	0
C[C@@H]1CN([C@H](C)CO)C(=O)c2cc(C#CC3CC3)cnc2O[C@@H]1CN(C)C(=O)Cc1ccccn1	.	.	.	.	1	.
CCC(=O)Nc1ccc2c(c1)C(=O)N(C)C[C@@H](OC)[C@H](C)CN(C(=O)Nc1ccccc1F)[C@H](C)CO2	.	.	.	.	-1	.
Cc1cc(NC(=O)CC#N)n(-c2nc3ccccc3[nH]2)n1	0	-4	-1	-12	-1	-3
COC(=O)c1c(C)[nH]c(C(=O)COC(=O)Cn2cc(C(F)(F)F)ccc2=O)c1C	-5	1	82*	15	-1	-1
O=c1cc(-c2ccc(O)cc2)oc2c(C3O[C@H](CO)[C@@H](O)[C@H](O)[C@H]3O)c(O)cc(O)c12 (stereo partly drawn)	2	.	-9	9	14	1
COC1=CC(=Cc2c(N)n3nc(CC(=O)N4CCCCC4)sc3nc2=O)C=C(OC)C1=O	0	9	32*	-8	5	12
CCOC(=O)c1ccc(N2C(=O)c3n[nH]c(C)c3C2c2ccco2)cc1 (stereo not drawn)	0	3	6	2	.	0
Cc1ccc(NC(=O)COc2cccc(/C=C3\SC(=S)N(CCC(=O)O)C3=O)c2)cc1Cl	-3	0	-5	-2	42*	3
CCN(CC)C(=O)c1ccc(Oc2ccc([N+](=O)[O-])cc2Cl)cc1	-2	7	0	13	-1	3
O=C(C1CCOCC1)N1C[C@@H]2[C@H](c3ccccc31)[C@H](CO)N2Cc1ccccc1Cl	.	.	.	.	-4	.
O=C(NC(=S)NCCCN1CCOCC1)c1ccc(Br)cc1	6	-1	-1	-9	-6	-4
CN(CCc1ccccc1)C(=O)c1cccc(NC(=O)Cc2cccc(NC(=O)C3CCN(C(=O)C4CC4)CC3)c2)c1	0	.	96*	-5	1	0
Cc1cccn2cc(-c3ccc(S(=O)(=O)N4CCOCC4)cc3)nc12	1	.	1	2	.	5
CN1C(=O)[C@@H]2[C@@H](CC(COc3ccccc3)=C3[C@@H](c4ccccc4)OB(O)C[C@@H]32)C1=O	.	.	.	.	1	.
Cc1ccc(S(=O)(=O)N2CCN(C(=O)CCC(=O)NCCc3ccc(S(N)(=O)=O)cc3)CC2)c(C)c1	-1	-8	44*	3	2	8
COc1cccc(CN(Cc2cccnc2)S(=O)(=O)c2ccc(-n3cnnn3)c(C)c2)c1	3	1	21*	-14	6	4
COCCN(C(=O)c1cc(-c2ccco2)nc2ccccc12)c1c(N)n(Cc2ccccc2)c(=O)[nH]c1=O	6	0	4	5	60*	6
CC1=NN(c2ccccc2)C(=O)/C1=C/c1ccc(Cl)cc1	8	.	12	71*	1	8
COc1cc(S(=O)(=O)N(Cc2ccc(C)cc2)Cc2ccco2)ccc1-n1cnnn1	0	0	0	2	.	0
CO[C@@H]1CN(C)C(=O)c2cc(NC(=O)c3cccc(F)c3)ccc2OC[C@@H](C)N(CC2CC2)C[C@@H]1C	.	.	.	.	-2	.
Cc1ccc(C(=O)NCC(c2ccco2)N2CCc3ccccc3C2)cc1 (stereo not drawn)	1	3	-2	4	14	0
O=C(CSc1nncs1)N1CCN(C(=O)c2ccco2)CC1	-2	-1	37*	2	-1	3
CCCCN(C(=O)c1cccc(-c2ccc(OC(C)=O)cc2)c1)c1c(N)n(CCC)c(=O)[nH]c1=O	4	0	73*	0	3	-2
c1ccc(Nc2nc(-c3ccccc3)nc3ccccc23)cc1	1	-16	0	6	2	2
Fc1ccccc1OCCSc1nnnn1-c1ccccc1	2	-3	-1	21	.	1
CC1CC(C)CN(C(=O)COC(=O)c2ccc(S(=O)(=O)N(C)c3ccccc3)cc2)C1 (stereo not drawn)	7	-2	21*	-13	3	2
O=C(CC1C(=O)NCCN1C(=O)Nc1ccccc1)Nc1cccc(Cl)c1 (stereo not drawn)	-2	2	33*	-8	2	5
